Measurements collected from several papers.
Each line is one published result; the experiments were not run side by side.
Target: Interferon-induced, double-stranded RNA-activated protein kinase (EIF2AK2, Homo sapiens, UniProt P19525)

O=C(NCC1CCOCC1)c1n[nH]cc1NC(=O)c1c(F)cccc1F gave a remaining binding of 100% (binding; competition with immobilised ligand; 1 µM).
The remaining binding of COc1cnc(Nc2cccc(S(N)(=O)=O)c2)nc1N1CCN(c2ccccc2)C(=O)C1 is reported as 99% (binding; competition with immobilised ligand; 1 µM).
For CC(=O)C1=C(C)N(c2cccc(C(F)(F)F)c2)C(=O)N[C@@H]1c1ccc(C#N)nc1, the remaining binding was 83.4% (cell-free assay; competition with immobilised ligand; 1 µM).
The remaining binding of O=C(NCCCN1CCOCC1)c1ccc(Nc2ncc(Cl)c(-c3ccc(Cl)s3)n2)cc1 is reported as 58% (binding; competition with immobilised ligand; 1 µM).
COc1ccnn2ncc(-c3ccnc(N(C)C)n3)c12 gave a remaining binding of 100% (binding; 1 µM).
The remaining binding of CS(=O)(=O)N1CCCC(NC(=O)[C@H](CCC2CCCCC2)NC(=O)c2ccc(CNC(=O)c3cnc4ccccn34)cc2)C1 (some centres unmarked) is reported as 47% (cell-free assay; competition with immobilised ligand; 0.1 µM).
CN(C)c1ncc(F)c(-c2cnn3ncccc23)n1 gave a remaining binding of 100% (binding; 1 µM).
CCS(=O)(=O)c1cc2cc(C[C@](O)(CC(C)(C)c3ccc(F)cc3C(N)=O)C(F)(F)F)[nH]c2cn1 gave a remaining binding of 52% (cell-free assay; competition with immobilised ligand; 1 µM).
The remaining binding of O=C(c1ccc(Nc2nccc(-c3cc4ccccc4s3)n2)cc1)N1CCC(N2CCCC2)CC1 is reported as 21% (binding; competition with immobilised ligand; 1 µM).
For N[C@@H]1CCN(c2nccc(-c3cnn4ncccc34)n2)C1, the remaining binding was 100% (binding; 1 µM).
For Cc1cnc(Nc2ccc(C(=O)N3CCC(N4CCCC4)CC3)cc2)nc1-c1cc2ccccc2s1, the remaining binding was 7% (binding; competition with immobilised ligand; 1 µM).
COc1ncc2cc3ccccc3nc2c1C#N gave a remaining binding of 100% (cell-free assay; competition with immobilised ligand; 5 µM).
CN1CCN(c2cnc3c(C4CCN(C(=O)c5ccc(OC(F)(F)F)cc5N)CC4)ncnc3c2)CC1 gave a remaining binding of 85% (cell-free assay; competition with immobilised ligand; 1 µM).
For c1cncc(-c2cccc(Nc3nccc(NC4CCCCC4)n3)c2)c1, the remaining binding was 100% (binding; competition with immobilised ligand; 10 µM).
For c1cnn2ncc(-c3ccnc(N4CCC45COC5)n3)c2c1, the remaining binding was 100% (binding; 1 µM).
The remaining binding of CN(C)C(=O)Cn1cc(-c2nc(C3(c4ccc(-c5cnc(N)nc5)cc4)CC3)no2)cn1 is reported as 100% (cell-free assay; competition with immobilised ligand; 1 µM).
The remaining binding of CN(C)c1nccc(-c2cnn3ncccc23)n1 is reported as 100% (binding; 1 µM).
FC(F)(F)Oc1cccc(-c2cnc3ccc(-c4ccncc4)nn23)c1 gave a remaining binding of 65% (cell-free assay; competition with immobilised ligand; 5 µM).
For C[C@@H]1CCN(c2nccc(-c3cnn4ncccc34)n2)C1, the remaining binding was 83% (binding; 1 µM).
With CC(=O)N1CCC(c2ccc(C(=O)NC(=N)N)cc2C(F)(F)F)CC1 the remaining binding was 100% (cell-free assay; competition with immobilised ligand; 1 µM).
